Test results reported in ChEMBL document CHEMBL4330080, “Hydroxyazole scaffold-based Plasmodium falciparum dihydroorotate dehydrogenase inhibitors: Synthesis, biological evaluation and X-ray structural studies” (Eur J Med Chem, 2019).

Legend:
[1] = Dissociation constant, pKa of the compound by potentiometric analysis; format: physicochemical
[2] = biological target: T1, Dihydroorotate dehydrogenase (Plasmodium falciparum, UniProt Q54A96); assay: Inhibition of Plasmodium falciparum recombinant N-terminal His6-tagged DHODH (159-569 residues) expressed in Escherichia coli BL21(DE3) using DHO as substrate measured every min for 5 mins by DCPI dye-based photometric analysis
T1 sequence (Q54A96 whole entry): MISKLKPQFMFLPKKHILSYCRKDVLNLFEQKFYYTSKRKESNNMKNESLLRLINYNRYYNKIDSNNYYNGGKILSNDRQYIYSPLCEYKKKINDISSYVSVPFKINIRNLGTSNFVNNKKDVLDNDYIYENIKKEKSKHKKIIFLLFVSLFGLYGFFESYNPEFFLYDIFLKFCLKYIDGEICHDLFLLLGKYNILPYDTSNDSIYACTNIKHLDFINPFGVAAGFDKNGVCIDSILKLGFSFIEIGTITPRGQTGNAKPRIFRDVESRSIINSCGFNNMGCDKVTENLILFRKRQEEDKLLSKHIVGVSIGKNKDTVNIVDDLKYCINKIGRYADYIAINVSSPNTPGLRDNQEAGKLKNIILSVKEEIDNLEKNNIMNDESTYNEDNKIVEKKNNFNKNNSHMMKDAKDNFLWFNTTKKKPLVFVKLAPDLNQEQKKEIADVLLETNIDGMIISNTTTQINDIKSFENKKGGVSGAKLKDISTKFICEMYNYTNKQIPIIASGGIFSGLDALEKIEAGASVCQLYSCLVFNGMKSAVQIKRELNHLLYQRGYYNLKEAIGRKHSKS
Outline: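 N-terminally truncated recombinant enzyme, His-tag IMAC then size exclusion purified, in 50 mM Tris/HCl pH 7.8, 150 mM KCl, 0.1% Triton X-100 with 60 μM DCIP and 20 μM decylubiquinone. Started with 200 μM DHO; initial rate from DCIP absorbance at 600 nm over the first 5 min. IC50 is mean ± SE of three experiments.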

[3] = Cytotoxicity against African green monkey COS7 cells after 48 hrs by MTT assay; format: cell-based; conditions: chlorocebus aethiops, COS-7 cells
Outline: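 COS-7 cells in DMEM with 10% heat-inactivated FBS and gentamicin, 37°C, 5% CO2. Seeded at 10⁴ cells/well and left 16 h to adhere. Compounds added at several concentrations for 48 h. MTT added for 4 h, formazan dissolved in acidified Triton/isopropanol, OD read at 570 nm. CC50 from viability relative to control, given with 95% confidence interval of the fit.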

[4] = biological target: Dihydroorotate dehydrogenase (quinone), mitochondrial (Homo sapiens, UniProt Q02127); assay: Inhibition of human recombinant N-terminal GST-tagged DHODH (31 to 395 residues) expressed in Escherichia coli BL21(DE3) using DHO as substrate preincubated for 5 mins followed by substrate addition and measured for 5 mins by DCPI dye-based assay
Sequence of Dihydroorotate dehydrogenase (quinone), mitochondrial (Q02127 whole entry, the tested form may be a part): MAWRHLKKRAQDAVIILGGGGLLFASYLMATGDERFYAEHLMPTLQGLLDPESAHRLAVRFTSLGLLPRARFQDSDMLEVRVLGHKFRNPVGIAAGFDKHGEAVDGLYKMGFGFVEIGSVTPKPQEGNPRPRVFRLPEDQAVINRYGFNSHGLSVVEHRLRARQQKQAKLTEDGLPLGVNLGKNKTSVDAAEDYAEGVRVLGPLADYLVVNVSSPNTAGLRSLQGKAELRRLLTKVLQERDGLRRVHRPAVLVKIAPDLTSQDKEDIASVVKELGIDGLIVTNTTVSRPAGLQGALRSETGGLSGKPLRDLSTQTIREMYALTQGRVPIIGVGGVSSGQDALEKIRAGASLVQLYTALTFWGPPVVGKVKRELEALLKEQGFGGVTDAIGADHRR
Outline: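 GST-fused enzyme from E. coli, glutathione-affinity purified. Pre-incubated 5 min at 37°C in Tris buffer pH 8.0 with 100 μM coenzyme Q10, 50 μM DCIP and compounds (0.1% DMSO final). Started with 500 μM DHO; DCIP reduction followed at 650 nm over the first 5 min. IC50 is mean ± SE of three experiments.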

Plasmodium falciparum = assay: Anti-plasmodial activity against synchronized ring stage Plasmodium falciparum 3D7 infected in human erythrocytes assessed as reduction in parasitemia after 48 hrs by Sybr Green I dye-based flow cytometric analysis; format: functional, organism-based; conditions: 3D7, 48 h
Outline: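 Parasites kept in O+ human erythrocytes in RPMI 1640 with HEPES pH 7.3, glutamine, glucose, gentamicin, 0.5mM hypoxanthine and 10% human serum, 4% hematocrit, 37°C in 1% O2/5% CO2. Sorbitol-synchronized rings; 1:2 serial dilutions from 300µM at 2% hematocrit, 1-2% parasitemia, 48h. SybrGreen I flow cytometry; triplicate points fitted to log[I] vs response for EC50.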

[5] = Selectivity ratio of IC50 for human recombinant DHODH to IC50 for Plasmodium falciparum recombinant DHODH

In the case of `Cn1cc(C(=O)NCC(c2ccccc2)c2ccccc2)c(O)n1`, the pKa [1] is reported as 6.42 and the IC50 [2] is reported as > 250 µM.

In the case of `Cn1nc(O)c(C(N)=O)c1COc1ccccc1`, the IC50 [2] is reported as > 250 µM.

With `Cn1nc(O)c(C(=O)O)c1COc1cccc(C(F)(F)F)c1` the CC50 at 48 h [3] was 167 µM, the IC50 [2] was 2.8 µM and the IC50 [4] was ≥ 200 µM. It also gave an EC50 (Plasmodium falciparum) of 40.7 µM.

With `O=C(NCC(c1ccccc1)c1ccccc1)c1nonc1O` the pKa [1] was 3.33, the Ratio IC50 [5] was > 3 and the IC50 [2] was 75 µM. For the same compound, the IC50 [4] was > 200 µM.

For `CN(Cc1c(C(=O)O)c(O)nn1C)c1ccccc1`, the Ratio IC50 [5] was > 10, the IC50 [2] was 23 µM and the IC50 [4] was > 250 µM.

For `O=C(NCC(c1ccccc1)c1ccccc1)c1nsnc1O`, the CC50 at 48 h [3] was 190 µM, the pKa [1] was 3.72 and the IC50 [2] was 12 µM. The IC50 [4] was > 200 µM and the EC50 (Plasmodium falciparum) was 35.9 µM.

In the case of `O=C(NCc1ccccc1)c1nsnc1O`, the pKa [1] is reported as 3.69, the Ratio IC50 [5] is reported as > 6 and the IC50 [2] is reported as 35 µM. The IC50 [4] was > 200 µM.

In the case of `Cn1nc(O)c(C(=O)O)c1CSc1ccccc1`, the Ratio IC50 [5] is reported as > 10, the IC50 [2] is reported as 25 µM and the IC50 [4] is reported as > 250 µM.

With `Cn1nc(O)c(C(=O)O)c1COc1ccccc1` the Ratio IC50 [5] was > 13, the IC50 [2] was 19 µM and the IC50 [4] was > 250 µM.

With `Cn1nc(O)c(C(=O)O)c1CNc1ccccc1` the Ratio IC50 [5] was > 16, the IC50 [2] was 16 µM and the IC50 [4] was > 250 µM.

In the case of `Cn1nc(O)c(C(=O)O)c1COc1ccc(C(F)(F)F)cc1`, the CC50 at 48 h [3] is reported as 152 µM, the IC50 [2] is reported as 5.3 µM and the IC50 [4] is reported as ≥ 200 µM. The EC50 (Plasmodium falciparum) was 26.7 µM.

In the case of `Cc1c(C(=O)NCC(c2ccccc2)c2ccccc2)c(O)nn1C`, the pKa [1] is reported as 6.54 and the IC50 [2] is reported as > 250 µM.

In the case of `CCOc1nn(C)c(COc2ccccc2)c1C(=O)O`, the IC50 [2] is reported as > 250 µM.

In the case of `Cn1nc(OCc2ccccc2)c(C(=O)O)c1COc1ccccc1`, the IC50 [2] is reported as > 250 µM.

With `CCOC(=O)c1c(O)nn(C)c1COc1ccccc1` the IC50 [2] was > 250 µM.

In the case of `Cn1nc(OCC2CC2)c(C(=O)O)c1COc1ccccc1`, the IC50 [2] is reported as > 250 µM.
